Laboratory results as given in ChEMBL document CHEMBL4808174, “Exploring Heteroaromatic Rings as a Replacement for the Labile Amide of Antiplasmodial Pantothenamides” (J Med Chem, 2021).
Calls of active or inactive are those of the source. The rule behind the calls is not given here.

How the values were obtained:
Plasmodium falciparum [1] = assay: Antiplasmodial activity against ring stage Plasmodium falciparum 3D7 infected in human erythrocytes assessed as inhibition of parasite growth incubated for 96 hrs in presence of 1 uM pantothenate by SYBR Green I dye based fluorescence assay; format: functional, organism-based; conditions: 3D7, Erythrocyte
Method in brief: (§1)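 P. falciparum 3D7 ring stages at 0.5% parasitemia and 1% hematocrit in Albumax II medium. Where specified, 100 μM sodium pantothenate was added. Incubation 96 h, then freeze-thaw and SYBR Safe lysis-buffer fluorescence. Chloroquine 0.25-25 μM served as zero-proliferation control. Experiments in triplicate; 100 μM pantothenate data from two experiments.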

Plasmodium falciparum [2] = assay: Antiplasmodial activity against ring stage Plasmodium falciparum 3D7 infected in human erythrocytes assessed as inhibition of parasite growth at 100 uM pretreated with compound followed by parasite infection by SYBR Green I dye based fluorescence assay; format: functional, organism-based; conditions: Erythrocyte
[3] = Antiproliferative activity against human HFF cells assessed as cell proliferation at 200 uM incubated for 3 to 4 days in presence of 1 uM pantothenate by SYBR assay
[4] = Antiproliferative activity against human HFF cells assessed as cell proliferation at 100 uM incubated for 3 to 4 days in presence of 1 uM pantothenate by SYBR assay
[5] = Apparent permeability of the compound across apical to basolateral side in human Caco-2 cells at 20 uM
[6] = Selectivity index, ratio of IC50 for human HFF cells to IC50 for Plasmodium falciparum in presence of 1 uM pantothenate; format: toxicity; conditions: HFF cells versus Plasmodium falciparum, read-out: Ratio IC50
Method in brief: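 HFF cells grown 3-4 days in RPMI 1640 with 10% bovine calf serum and antibiotics, with compound up to 200 μM; SYBR Safe-based read-out. Selectivity index = HFF IC50 divided by P. falciparum IC50 at 1 μM pantothenate. Where HFF inhibition stayed below 50%, 200 μM (or 100 μM) was used as the HFF value to set limits.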

Plasmodium falciparum [7] = assay: Antiplasmodial activity against ring stage Plasmodium falciparum NF54 infected in human erythrocytes assessed as inhibition of parasite growth incubated for 72 hrs in presence of pantothenate by SYBR Green dye based fluorescence assay; format: functional, organism-based; conditions: NF54, Erythrocyte
Plasmodium falciparum [8] = assay: Antiplasmodial activity against ring stage Plasmodium falciparum 3D7 infected in human erythrocytes assessed as inhibition of parasite growth incubated for 96 hrs in presence of 100 uM pantothenate by SYBR Green I dye based fluorescence assay; format: functional, organism-based; conditions: 3D7, Erythrocyte; method in brief: as §1

Structure (SMILES)	IC50 (Plasmodium falciparum [1]) [µM]	Activity (Plasmodium falciparum [2])	proliferation at 200 µM [3] [%]	proliferation at 100 µM [4] [%]	Papp A→B at 20 µM [5] [×10⁻⁶ cm/s]	selectivity ratio at 1 µM [6]	IC50 (Plasmodium falciparum [7]) [µM]	IC50 (Plasmodium falciparum [8]) [µM]
CCCCCCn1cc(CNC(=O)[C@H](O)C(C)(C)CO)nn1	0.055	–	–	–	–	–	–	–
CCN(CC)CCCC(C)Nc1ccnc2cc(Cl)ccc12 (stereo not given)	–	inactive	–	–	–	–	–	–
CCCCCn1cnc(CNC(=O)[C@H](O)C(C)(C)CO)n1	> 100	–	106	101	–	–	–	–
CC(C)NCC(O)COc1cccc2ccccc12 (stereo not given) [PROPRANOLOL]	–	–	–	–	49	–	–	–
CCCCc1cc(CNC(=O)[C@H](O)C(C)(C)CO)no1	0.072	–	74	95	–	> 2700	–	–
CCCCCC(=O)NCCNC(=O)[C@H](O)C(C)(C)CO	–	–	–	–	–	–	0.63	–
CCCCCc1nc(CNC(=O)[C@H](O)C(C)(C)CO)no1	1.8	–	100	111	–	> 110	–	> 12
CCCCCc1ncc(CNC(=O)[C@H](O)C(C)(C)CO)o1	80	–	35	87	–	1.2	–	–
CCCCCc1ccc(CNC(=O)[C@H](O)C(C)(C)CO)s1	2.8	–	16	58	–	35	–	–
CCCCc1cc(CNC(=O)[C@H](O)C(C)(C)CO)on1	0.19	–	101	97	–	> 1000	–	–
CCCCCc1nnc(CNC(=O)[C@H](O)C(C)(C)CO)s1	0.96	–	88	90	–	> 200	–	26
CC(C)(CO)[C@@H](O)C(=O)NCc1cc(CCc2ccccc2)no1	11	–	113	102	–	> 18	–	–
CCCCCc1cc(CCNC(=O)[C@H](O)C(C)(C)CO)on1	4.8	–	95	97	–	> 41	–	–
CCCCCc1cnc(CNC(=O)[C@H](O)C(C)(C)CO)o1	23	–	82	98	–	> 8.6	–	–
